Consider six compounds from ChEMBL document CHEMBL1124179, “Nucleotide derivatives of 2,7-diaminomitosene” (1988).

Experiment [1] concerns L1210. Description: Uptake of a initial concentration of 100 ug/mL of compound in medium by L1210 cells after 10 min expressed as drug concentration in cells. As to conditions: Mus musculus. It counts as functional, cell-based. The method, boiled down: (§1)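 Cultured L1210 leukemia cells were incubated with drug in medium for set times. Cells were then washed in phosphate buffered saline and lysed by sonication in distilled water. Drug in the lysate was measured by HPLC on a short C18 column with methanol-water (65:35), against a peak-height standard curve that was linear over the range. Experiments were run in duplicate.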

For experiment [2], the system named is L1210. In words: Uptake of a initial concentration of 10 ug/mL of compound in medium by L1210 cells after 60 min expressed as drug concentration in cells. As to conditions: Mus musculus. The experiment is classed as functional, cell-based. The method, boiled down: as §1
Experiment [3] deals with L1210. Description: Uptake of a initial concentration of 100 ug/mL of compound in medium by L1210 cells after 60 min expressed as drug concentration in cells. The experiment is classed as functional, cell-based. As to conditions: Mus musculus. The gist of the method: as §1
For experiment [4], the system named is L1210. Description: Uptake of a initial concentration of 10 ug/mL of compound in medium by L1210 cells after 30 min expressed as drug concentration in cells. The experiment is classed as functional, cell-based. As to conditions: Mus musculus. The method, boiled down:
as §1

Experiment [5] has as its system L1210. Description: Uptake of a initial concentration of 10 ug/mL of compound in medium by L1210 cells after 10 min expressed as drug concentration in cells. It counts as functional, cell-based. As to conditions: Mus musculus. The method, boiled down:
as §1

Experiment [6] relates to L1210. In words: Inhibition of L1210 leukemia cells, after exposure to compound for period of 1 hr. The experiment is classed as functional. As to conditions: Mus musculus, L1210, 1 h; read-out: ID50 (the source's name). The gist of the method:
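Soft-agar colony-forming assay using L1210 murine lymphocytic leukemia cells at 4×10^4/mL. Drug exposure was either 1 h or continuous, with continuous dosing done by adding drug to the final plating medium (RPMI 1640, 10% fetal bovine serum, 1% penicillin/streptomycin, 0.3% agar). Read-out is percent survival of colony-forming cells, as the mean of six values (three plates in each of two experiments). ID50 is given as molar concentration.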

For experiment [7], the system named is L1210. In words: Uptake of a initial concentration of 100 ug/mL of compound in medium by L1210 cells after 30 min expressed as drug concentration in cells. As to conditions: Mus musculus. The experiment is classed as functional, cell-based. The gist of the method:
as §1

The subject of experiment [8] is L1210. Description: The compound was evaluated for survival of L1210 cells, when compound was exposed for a period of […] 1X (10e -8)Mconc. It counts as functional, Mus musculus. The method, boiled down:
(§2)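 In a soft-agar colony-forming assay, L1210 murine lymphocytic leukemia cells (4×10^4/mL) were exposed to drug continuously, with drug added to the final plating medium. That medium was RPMI 1640 with 10% fetal bovine serum, 1% penicillin-streptomycin and 0.3% agar. Read-out was percent survival of colony-forming cells, given as the mean of six values (three plates, two experiments).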

For experiment [9], the system named is L1210. Description: The compound was evaluated for survival of L1210 cells, when compound was exposed for a period of 1 hr 1X (10e -5)M conc. The experiment is classed as functional, Mus musculus. The method, boiled down: (§3)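 L1210 murine lymphocytic leukemia cells at 4×10^4/mL were exposed to drug for 1 h and then cloned in soft agar. The plating medium was RPMI 1640 with 10% fetal bovine serum, 1% penicillin-streptomycin and 0.3% agar. Read-out was percent survival of colony-forming cells, taken as the mean of six values (three plates in each of two experiments).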

For experiment [10], the system named is L1210. In words: The compound was evaluated for survival of L1210 cells, when compound was exposed for a period of […] 1X (10e -7)M conc. It counts as functional, Mus musculus. The method, boiled down:
as §2

Experiment [11] relates to L1210. Description: The compound was evaluated for survival of L1210 cells, when compound was exposed for a period of 1 hr 1X (10e -7)Mconc. It counts as functional, Mus musculus. The gist of the method:
as §3

Experiment [12] has as its system L1210. Description: The compound was evaluated for survival of L1210 cells, when compound was exposed for a period of 1 hr 1X (10e -6)M conc. It counts as functional, Mus musculus. The gist of the method:
as §3

Experiment [13] deals with L1210. In words: The compound was evaluated for survival of L1210 cells, when compound was exposed for a period of […] 5*(10e -8)M conc. It counts as functional, Mus musculus. The method, boiled down: as §2
The subject of experiment [14] is L1210. Description: The compound was evaluated for survival of L1210 cells, when compound was exposed for a period of […] 1X (10e -9)M conc. The experiment is classed as functional, Mus musculus. The gist of the method:
as §2

Experiment [15] relates to L1210. In words: The compound was evaluated for survival of L1210 cells, when compound was exposed for a period of 1 hr 5*(10e -5)M conc. The experiment is classed as functional, Mus musculus. The method, boiled down: as §3

Regarding `CC1=C(N)C(=O)c2c(COC(N)=O)c3n(c2C1=O)CC(N)C3OP(=O)(O)OC[C@H]1O[C@@H](n2ccc(=O)[nH]c2=O)[C@H](O)[C@@H]1O` (some centres undefined), the Concentration with L1210 [1] worked out at 20 µg/mL; in the experiment on L1210 [2], 2.5 µg/mL; in the experiment on L1210 [3], 1 µg/mL; with L1210 [4], 1 µg/mL; in the experiment with L1210 [5] it was 8 µg/mL; with L1210 [7], 20 µg/mL. Also, in the experiment with L1210 [6], the IC50 amounted to 13.3 µM.

As to `CC1=C(N)C(=O)c2c(COC(N)=O)c3n(c2C1=O)CC(N)C3OP(=O)(O)OC[C@H]1O[C@@H](n2cc(F)c(=O)[nH]c2=O)C[C@@H]1O` (some centres undefined), the IC50 in the experiment with L1210 [6] is 14 µM.

As to `CO[C@@]12[C@H](COC(N)=O)C3=C(C(=O)C(C)=C(N)C3=O)N1C[C@@H]1N[C@@H]12.O=c1[nH]c(=O)n([C@H]2C[C@H](O)[C@@H](CO)O2)cc1F`, the Survival in the experiment with L1210 [8] is 70%; in the experiment with L1210 [9], 1%; in the experiment on L1210 [10], 3%; in the experiment on L1210 [11], 100%; in the experiment on L1210 [12], 48%; in the experiment with L1210 [13], 42%. Besides, the Survival was 84% with L1210 [14] and 2% with L1210 [15].

`CC1=C(N)C(=O)c2c(COC(N)=O)c3n(c2C1=O)CC(N)C3[18OH]` (centres undefined): the IC50 in the experiment on L1210 [6] stood at 62 µM.

As to `O=c1[nH]c(=O)n([C@H]2C[C@H](O)[C@@H](CO)O2)cc1F` [FLOXURIDINE], the Survival turned out to be 76% in the experiment on L1210 [8]; 92% in the experiment with L1210 [9]; 62% in the experiment on L1210 [10]; 98% in the experiment with L1210 [11]; 94% in the experiment with L1210 [12]; 68% in the experiment with L1210 [13]. Also, the Survival turned out to be 100% with L1210 [14] and 89% in the experiment on L1210 [15].

Consider `CO[C@@]12[C@H](COC(N)=O)C3=C(C(=O)C(C)=C(N)C3=O)N1C[C@@H]1N[C@@H]12` [MITOMYCIN], for which the Survival with L1210 [8] worked out at 100%; in the experiment with L1210 [9], 1%; with L1210 [10], 7%; in the experiment with L1210 [11], 89%; in the experiment on L1210 [12], 52%; in the experiment with L1210 [13], 73%. For the same compound, the Survival with L1210 [14] worked out at 98%; in the experiment on L1210 [15], 2%. The IC50 in the experiment on L1210 [6] turned out to be 3.1 µM.
